# According to ChEMBL document CHEMBL1165943, “Design and synthesis of new anticancer pyrimidines with multiple-kinase inhibitory effect” (Bioorg Med Chem, 2010):
# What was measured:
# CAKI-1 = assay: Growth inhibition of human Caki1 cells after 48 hrs by sulforhodamine B assay; format: functional, cell-based; details: CAKI-1, 48 h
# Procedure, shortened: (§1)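 Five-dose SRB assay. Cells in RPMI 1640 with 5% FBS and 2 mM L-glutamine were seeded at 5,000–40,000 cells/well, with a TCA-fixed time-zero plate (Tz) taken at 24 h. Compound stocks were in DMSO, serially diluted 10-fold or ½-log to five concentrations, and incubated 48 h at 37 °C. Plates were stained with SRB and read at 515 nm. IC₅₀ was taken where [(Ti−Tz)/(C−Tz)]×100 = 50.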
# HL-60(TB) = assay: Cytotoxicity against human HL-60(TB) cells assessed as cell growth at 0.001 uM after 48 hrs by sulforhodamine B assay; format: functional; details: HL-60, 48 h, read-out: Activity
# Procedure, shortened: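 Five-concentration HL-60(TB) test in RPMI 1640 with 5% FBS and 2 mM L-glutamine. Cells are plated at 5,000–40,000/well and a TCA-fixed time-zero plate is read at drug addition after 24 h. Drug is dissolved in DMSO and given as five 10-fold or ½log dilutions for 48 h at 37 °C, 5% CO2. Settled cells are fixed with TCA, stained with SRB and read at 515 nm.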
# SNB-75 = assay: Cytotoxicity against human SNB75 cells assessed as cell growth at 0.001 uM after 48 hrs by sulforhodamine B assay; format: functional; details: SNB-75, 48 h, read-out: Activity
# UACC-62 [1] = assay: Cytotoxicity against human UACC62 cells assessed as cell growth at 0.001 uM after 48 hrs by sulforhodamine B assay; format: functional; details: UACC-62, 48 h, read-out: Activity
# EKVX [2] = assay: Cytotoxicity against human EKVX cells assessed as cell growth at 100 nM after 48 hrs by sulforhodamine B assay; format: functional; details: read-out: Activity
# HCT-15 = assay: Cytotoxicity against human HCT15 cells assessed as cell growth at 100 nM after 48 hrs by sulforhodamine B assay; format: functional; details: HCT-15, 48 h, read-out: Activity
# Malme-3M = assay: Cytotoxicity against human MALME-3M cells assessed as cell growth at 100 nM after 48 hrs by sulforhodamine B assay; format: functional; details: read-out: Activity
# UACC-62 [3] = assay: Cytotoxicity against human UACC62 cells assessed as cell growth at 100 nM after 48 hrs by sulforhodamine B assay; format: functional; details: UACC-62, 48 h, read-out: Activity
# OVCAR-3 = assay: Cytotoxicity against human OVCAR-3 cells assessed as cell growth at 100 nM after 48 hrs by sulforhodamine B assay; format: functional; details: OVCAR-3, 48 h, read-out: Activity
# K562 = assay: Cytotoxicity against human K562 cells assessed as cell growth at 0.01 uM after 48 hrs by sulforhodamine B assay; format: functional; details: K562, 48 h, read-out: Activity
# NCI-H23 [4] = assay: Cytotoxicity against human NCI-H23 cells assessed as cell growth at 0.01 uM after 48 hrs by sulforhodamine B assay; format: functional; details: NCI-H23, 48 h, read-out: Activity
# SF-539 = assay: Cytotoxicity against human SF539 cells assessed as cell growth at 0.01 uM after 48 hrs by sulforhodamine B assay; format: functional; details: SF-539, 48 h, read-out: Activity
# U-251 = assay: Cytotoxicity against human U251 cells assessed as cell growth at 0.01 uM after 48 hrs by sulforhodamine B assay; format: functional; details: U-251, 48 h, read-out: Activity
# MDA-MB-435 = assay: Cytotoxicity against human MDA-MB-435 cells assessed as cell growth at 10 uM after 48 hrs by sulforhodamine B assay; format: functional; details: MDA-MB-435, 48 h, read-out: Activity
# 786-0 = assay: Cytotoxicity against human 786-0 cells assessed as cell growth at 10 uM after 48 hrs by sulforhodamine B assay; format: functional; details: 786-0, 48 h, read-out: Activity
# Procedure, shortened: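 Cells grown in RPMI 1640 with 5% FBS and 2 mM L-glutamine, seeded at 5,000–40,000 cells/well by doubling time. Time-zero plates TCA-fixed after 24 h. Five concentrations (10-fold or half-log dilutions from DMSO stock) added; 48 h at 37 °C, 5% CO2. Cold TCA fixation (final 10%, 60 min, 4 °C), 0.4% SRB stain, dye solubilized in 10 mM trizma base, A515.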
# MDA-MB-468 = assay: Cytotoxicity against human MDA-MB-468 cells assessed as cell growth at 10 uM after 48 hrs by sulforhodamine B assay; format: functional; details: MDA-MB-468, 48 h, read-out: Activity
# T47D = assay: Cytotoxicity against human T47D cells assessed as cell growth at 100 nM after 48 hrs by sulforhodamine B assay; format: functional; details: read-out: Activity
# MOLT-4 = assay: Cytotoxicity against human MOLT4 cells assessed as cell growth at 1 uM after 48 hrs by sulforhodamine B assay; format: functional; details: MOLT-4, 48 h, read-out: Activity
# NCI/ADR-RES = assay: Cytotoxicity against human NCI/ADR-RES cells assessed as cell growth at 1 uM after 48 hrs by sulforhodamine B assay; format: functional; details: read-out: Activity
# SN12C = assay: Cytotoxicity against human SN12C cells assessed as cell growth at 1 uM after 48 hrs by sulforhodamine B assay; format: functional; details: read-out: Activity
# EKVX [5] = assay: Cytotoxicity against human EKVX cells assessed as cell growth at 10 uM after 48 hrs by sulforhodamine B assay; format: functional; details: read-out: Activity
# NCI-H23 [6] = assay: Cytotoxicity against human NCI-H23 cells assessed as cell growth at 10 uM after 48 hrs by sulforhodamine B assay; format: functional; details: NCI-H23, 48 h, read-out: Activity
# A549 = assay: Growth inhibition of human A549 cells after 48 hrs by sulforhodamine B assay; format: functional, cell-based; details: A549, 48 h; for CC50: read-out: LC50 (the source's name); procedure, shortened: as §1
# COLO 205 = assay: Growth inhibition of human COLO205 cells after 48 hrs by sulforhodamine B assay; format: functional, cell-based; details: COLO 205, 48 h; for CC50: read-out: LC50 (the source's name); procedure, shortened: as §1
# SW-620 = assay: Growth inhibition of human SW620 cells after 48 hrs by sulforhodamine B assay; format: functional, cell-based; details: SW-620, 48 h; for CC50: read-out: LC50 (the source's name)
# Procedure, shortened: (§2)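 Cells grown in RPMI 1640 with 5% FBS and 2 mM L-glutamine, seeded at 5,000–40,000 cells/well according to doubling time. After 24 h, time-zero plates are TCA-fixed. Five concentrations (10-fold or ½log dilutions, DMSO stocks) are applied for 48 h at 37 °C, 5% CO₂. Cells are TCA-fixed, SRB-stained and read at 515 nm. IC₅₀ is taken from [(Ti−Tz)/(C−Tz)]×100 = 50.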
# SF-268 = assay: Growth inhibition of human SF268 cells after 48 hrs by sulforhodamine B assay; format: functional, cell-based; details: SF-268, 48 h; for CC50: read-out: LC50 (the source's name); procedure, shortened: as §2
# SK-MEL-2 = assay: Growth inhibition of human SK-MEL-2 cells after 48 hrs by sulforhodamine B assay; format: functional, cell-based; details: SK-MEL-2, 48 h; for CC50: read-out: LC50 (the source's name); procedure, shortened: as §2
compound,measurement,setting,value
CC(=O)c1ccccc1-c1ccc(-c2ccnc(NC(=O)Nc3cc(N4CCOCC4)cc(C(F)(F)F)c3)n2)cn1,GI50,CAKI-1,6.89 µM
same,IC50,CAKI-1,> 100 µM
same,LC50 (lethal concentration 50%),CAKI-1,> 100 µM
same,TGI,CAKI-1,> 100 µM
same,growth at 0.001 µM,HL-60(TB),92%
same,growth at 0.001 µM,SNB-75,88%
same,growth at 0.001 µM,UACC-62 [1],94%
same,growth at 0.1 µM,EKVX [2],91%
same,growth at 0.1 µM,HCT-15,92%
same,growth at 0.1 µM,Malme-3M,78%
same,growth at 0.1 µM,UACC-62 [3],90%
same,growth at 0.1 µM,OVCAR-3,109%
same,growth at 0.01 µM,K562,75%
same,growth at 0.01 µM,NCI-H23 [4],99%
same,growth at 0.01 µM,SF-539,107%
same,growth at 0.01 µM,U-251,98%
same,growth at 10 µM,MDA-MB-435,91%
same,growth at 10 µM,786-0,10%
same,growth at 10 µM,MDA-MB-468,65%
same,growth at 0.1 µM,T47D,8.3%
same,growth at 1 µM,MOLT-4,86%
same,growth at 1 µM,NCI/ADR-RES,50%
same,growth at 1 µM,SN12C,64%
same,growth at 10 µM,EKVX [5],74%
same,growth at 10 µM,NCI-H23 [6],60%
same,GI50,A549,> 100 µM
same,IC50,A549,> 100 µM
same,TGI,A549,> 100 µM
same,CC50,A549,> 100 µM
same,GI50,COLO 205,> 63.2 µM
same,IC50,COLO 205,> 100 µM
same,TGI,COLO 205,> 100 µM
same,CC50,COLO 205,> 100 µM
same,GI50,SW-620,> 100 µM
same,IC50,SW-620,> 100 µM
same,TGI,SW-620,> 100 µM
same,CC50,SW-620,> 100 µM
same,GI50,SF-268,> 100 µM
same,IC50,SF-268,40.2 µM
same,TGI,SF-268,> 100 µM
same,CC50,SF-268,> 100 µM
same,GI50,SK-MEL-2,> 100 µM
same,IC50,SK-MEL-2,15.9 µM
same,TGI,SK-MEL-2,75.5 µM
same,CC50,SK-MEL-2,> 100 µM
CC(=O)Nc1cccc(-c2ccc(-c3ccnc(NC(=O)Nc4cc(C(F)(F)F)cc(C(F)(F)F)c4)n3)cn2)c1.Cl,GI50,CAKI-1,2.37 µM
same,IC50,CAKI-1,2.37 µM
same,LC50 (lethal concentration 50%),CAKI-1,> 100 µM
same,TGI,CAKI-1,8.34 µM
same,growth at 0.001 µM,HL-60(TB),95%
same,growth at 0.001 µM,SNB-75,57%
same,growth at 0.001 µM,UACC-62 [1],93%
same,growth at 0.1 µM,EKVX [2],63%
same,growth at 0.1 µM,HCT-15,90%
same,growth at 0.1 µM,Malme-3M,93%
same,growth at 0.1 µM,UACC-62 [3],82%
same,growth at 0.1 µM,OVCAR-3,67%
same,growth at 0.01 µM,K562,32%
same,growth at 0.01 µM,NCI-H23 [4],92%
same,growth at 0.01 µM,SF-539,78%
same,growth at 0.01 µM,U-251,90%
same,growth at 10 µM,MDA-MB-435,-27%
same,growth at 10 µM,786-0,100%
same,growth at 10 µM,MDA-MB-468,100%
same,growth at 0.1 µM,T47D,42%
same,growth at 1 µM,MOLT-4,4%
same,growth at 1 µM,NCI/ADR-RES,17%
same,growth at 1 µM,SN12C,49%
same,growth at 10 µM,EKVX [5],-7%
same,growth at 10 µM,NCI-H23 [6],-69%
same,GI50,A549,1.48 µM
same,IC50,A549,1.48 µM
same,TGI,A549,12.6 µM
same,CC50,A549,41.9 µM
same,GI50,COLO 205,11 µM
same,IC50,COLO 205,11 µM
same,TGI,COLO 205,> 100 µM
same,CC50,COLO 205,> 100 µM
same,GI50,SW-620,2.3 µM
same,IC50,SW-620,2.3 µM
same,TGI,SW-620,5.59 µM
same,CC50,SW-620,> 100 µM
same,GI50,SF-268,4.92 µM
same,IC50,SF-268,4.92 µM
same,TGI,SF-268,23.9 µM
same,CC50,SF-268,98.7 µM
same,GI50,SK-MEL-2,5.65 µM
same,IC50,SK-MEL-2,5.65 µM
same,TGI,SK-MEL-2,19.8 µM
same,CC50,SK-MEL-2,52.4 µM
